Test results published in ChEMBL document CHEMBL1140717, “Acridine-based agents with topoisomerase II activity inhibit pancreatic cancer cell proliferation and induce apoptosis” (J Med Chem, 2008).
pIC50: −log10 of the molar value.

Columns and labels:
MIA PaCa-2 [1] = assay: Cell cycle arrest in human MiaPaCa2 cells assessed as accumulation at G2/M phase at 15 uM after 36 hrs; assay type: functional
Outline: (§1)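 Cells grown in DMEM with 10% fetal calf serum and L-glutamine, then exposed to diluent or compound at 15 µM final for 36 h. Fixed in 50% ethanol, rehydrated, RNase-treated and stained with 50 µg/mL propidium iodide in 0.1% sodium citrate. Flow cytometry (≥20 000 events per sample) gave the percentage of cells in G1, S and G2/M.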

BXPC-3 [2] = assay: Cell cycle arrest in human BXPC3 cells assessed as accumulation at G2/M phase at 15 uM after 36 hrs; assay type: functional; outline: as §1
BXPC-3 [3] = assay: Growth inhibition of human BXPC3 cells after 72 hrs by MTT assay; assay type: functional, cell-based; conditions: BXPC-3, 72 h
Outline: (§2)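 Cells maintained in DMEM with 10% fetal calf serum plus L-glutamine, then exposed over 72 h to a range of compound concentrations. Viability read by MTT; percent growth inhibition determined and IC50 estimated from the MTT data.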

[4] = Cell cycle arrest in human SU86.86 cells assessed as accumulation at S phase at 15 uM after 36 hrs; assay type: functional, cell-based; conditions: SU.86.86; outline: as §1
BXPC-3 [5] = assay: Cell cycle arrest in human BXPC3 cells assessed as accumulation at S phase at 15 uM after 36 hrs; assay type: functional; outline: as §1
BXPC-3 [6] = assay: Induction of apoptosis in human BXPC3 cells at 15 uM after 48 hrs; assay type: functional
Outline: (§3)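 BXPC-3 cells exposed to diluent or compound for 48 h, then collected and nuclei stained with Hoechst. Three hundred nuclei per field scored as apoptotic when the nucleus was fragmented into multiple discrete fragments; result expressed as percentage of cells in apoptosis.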

[7] = Cell cycle arrest in human SU86.86 cells assessed as accumulation at G1 phase at 15 uM after 36 hrs; assay type: functional, cell-based; conditions: SU.86.86; outline: as §1
BXPC-3 [8] = assay: Cell cycle arrest in human BXPC3 cells assessed as accumulation at G1 phase at 15 uM after 36 hrs; assay type: functional; outline: as §1
MIA PaCa-2 [9] = assay: Cell cycle arrest in human MiaPaCa2 cells assessed as accumulation at G1 phase at 15 uM after 36 hrs; assay type: functional; outline: as §1
SU.86.86 [10] = assay: Induction of apoptosis in human SU86.86 cells at 15 uM after 48 hrs; assay type: functional
[11] = Growth inhibition of human SU86.86 cells after 72 hrs by MTT assay; assay type: functional, cell-based; conditions: SU.86.86, 72 h; outline: as §2
[12] = Cell cycle arrest in human SU86.86 cells assessed as accumulation at G2/M phase at 15 uM after 36 hrs; assay type: functional, cell-based; conditions: SU.86.86; outline: as §1
MIA PaCa-2 [13] = assay: Growth inhibition of human MiaPaCa2 cells after 72 hrs by MTT assay; assay type: functional, cell-based; conditions: MIA PaCa-2, 72 h; outline: as §2
MIA PaCa-2 [14] = assay: Cell cycle arrest in human MiaPaCa2 cells assessed as accumulation at S phase at 15 uM after 36 hrs; assay type: functional; outline: as §1
MIA PaCa-2 [15] = assay: Induction of apoptosis in human MiaPaCa2 cells at 15 uM after 48 hrs; assay type: functional
MIA PaCa-2 [16] = assay: Induction of apoptosis in human MiaPaCa2 cells at 50 uM after 48 hrs; assay type: functional
SU.86.86 [17] = assay: Induction of apoptosis in human SU86.86 cells 50 uM after 48 hrs; assay type: functional
BXPC-3 [18] = assay: Induction of apoptosis in human BXPC3 cells 50 uM after 48 hrs; assay type: functional; outline: as §3
SU.86.86 [19] = assay: Induction of apoptosis in human SU86.86 cells at 25 uM after 48 hrs; assay type: functional
MIA PaCa-2 [20] = assay: Induction of apoptosis in human MiaPaCa2 cells at 25 uM after 48 hrs; assay type: functional
BXPC-3 [21] = assay: Induction of apoptosis in human BXPC3 cells at 25 uM after 48 hrs; assay type: functional; outline: as §3

pIC50 (BXPC-3 [3])	pIC50 (MIA PaCa-2 [13])	Structure (SMILES)	Activity (MIA PaCa-2 [1]) [%]	Activity (BXPC-3 [2]) [%]	Activity [4] [%]	Activity (BXPC-3 [5]) [%]	Activity (BXPC-3 [6]) [%]	Activity [7] [%]	Activity (BXPC-3 [8]) [%]	Activity (MIA PaCa-2 [9]) [%]	Activity (SU.86.86 [10]) [%]	pIC50 [11]	Activity [12] [%]	Activity (MIA PaCa-2 [14]) [%]	Activity (MIA PaCa-2 [15]) [%]	further results
4.92	5.22	CN1CCN(C(=O)c2ccc3c(NCCc4c[nH]c5ccccc45)c4ccccc4nc3c2)CC1	20	7	26	12	44	50	81	29	34	5.10	24	51	20	
	5.40	CN1CCN(C(=O)c2cccc3c(NCCc4c[nH]c5ccccc45)c4ccccc4nc23)CC1	21	7	27	10		56	83	32		5.00	17	47		Activity (MIA PaCa-2 [16]): 29%; Activity (SU.86.86 [17]): 23%; Activity (BXPC-3 [18]): 32%
4.85	4.96	CCN(CC)C(=O)c1ccc2c(NCCc3c[nH]c4ccccc34)c3ccccc3nc2c1	18	4		20	40	60	76	32	17	5.00	16	50	42	
5.15	6.00	CN1CCN(C(=O)c2ccc3c(NC4CCN(Cc5ccccc5)CC4)c4ccccc4nc3c2)CC1	20	7	29	16		53	77	28		5.22	18	52		Activity (SU.86.86 [19]): 30%; Activity (MIA PaCa-2 [20]): 36%; Activity (BXPC-3 [21]): 52%
